In publication PMC4304654 (Bioorganic & medicinal chemistry, 2012):
≈ marks a conversion by molar mass, not a printed value. Like-named read-outs stand apart in the source and are kept apart here. One block for each compound: values may come before it.

Tests used:
[1] = cited from earlier work; for Solubility in assay buffer, upper solubility limit: sodium acetate fibrillization assay buffer, previously reported data ref 7
[2] = biological target: K18 tau fragment (amino acids 244–369) bearing the P301L mutation (K18PL) (Homo sapiens, UniProt P10636, P618L); settings: 50 μM compound concentration; previously reported data ref 7; cited from earlier work
[3] = mice, 1 h after 5 mg/kg i.p.; previously reported data ref 7; cited from earlier work
[4] = cited from earlier work
[5] = mouse plasma; previously reported data ref 7; cited from earlier work
[6] = Aqueous solubility in the sodium acetate buffer of the fibrillization assay; type: physicochemical
[7] = Full PK evaluation and oral bioavailability of 43; type: in vivo, B6C3F1 mice; settings: mice, 5 mg/kg i.p., 0.5–16 h post-dosing
[8] = tested on: mice; settings: mouse, in vivo, 100 mg/kg
[9] = tested on: mice; settings: mouse, in vivo, 50 mg/kg/day
[10] = in vivo; settings: female, mouse, 50 mg/kg/day, Calculated free compound level in brain, mice, 3 days of dosing via drinking water at 50 mg/kg/day
[11] = Unbound fraction in plasma by rapid equilibrium dialysis; type: in vitro ADME; settings: mouse, pH 7.4
[12] = Brain and plasma levels 1 h after i.p. administration of 5 mg/kg; type: in vivo, B6C3F1 mice; settings: mice, 1 h after 5 mg/kg i.p.
Procedure, shortened: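 Mice got a single i.p. 5 mg/kg dose of test compound and were sacrificed 1 h later. Perfused brain hemispheres were sonicated in 10 mM ammonium acetate, pH 5.7 (50% w/v). Plasma came from EDTA-treated blood spun 10 min at 4500g, 4 °C. Samples were acetonitrile-precipitated and spun at 15000g. Supernatants went to LC-MS/MS (MRM, C18, 35 °C) and were quantified against matrix-matched linear standard curves.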

[13] = mice, 3 days of dosing via drinking water at 50 mg/kg/day

K18 tau fragment (amino acids 244–369) bearing the P301L mutation (K18PL), sequence (P10636 561-686 P618L): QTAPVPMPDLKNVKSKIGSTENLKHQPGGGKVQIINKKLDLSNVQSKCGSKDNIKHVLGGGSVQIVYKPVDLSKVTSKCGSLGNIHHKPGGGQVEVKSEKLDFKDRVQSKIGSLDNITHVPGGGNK

Compound: CCOC(=O)c1nn(-c2ccc(Cl)cc2)c(=O)c2c(N)scc12 [Compound 29, Ethyl 5-amino-3-(4-chlorophenyl)-4-oxo-3,4-dihydrothieno-[3,4-d]pyridazine-1-carboxylate]
Solubility in assay buffer, upper solubility limit [1]: 13 µM (≈ 4.55 µg/mL)
K18PL centrifugation assay % Soluble [2]: 47%

Compound: Nc1scc2c(C(=O)O)nn(-c3ccc(Cl)cc3)c(=O)c12 [Compound 37, 5-Amino-3-(4-chlorophenyl)-4-oxo-3,4-dihydrothieno[3,4-d]pyridazine-1-carboxylic acid]
Solubility in assay buffer, upper solubility limit [1]: >200 µM
K18PL centrifugation assay % Soluble [2]: 74%

Compound: Nc1scc2c(C(=O)NC3CC3)nn(-c3ccc(Cl)cc3)c(=O)c12 [Compound 1, 5-Amino-3-(4-chlorophenyl)-N-cyclopropyl-4-oxo-3,4-dihydrothieno[3,4-d]pyridazine-1-carboxamide]
Solubility in assay buffer, upper solubility limit [1]: 32 µM (≈ 11.5 µg/mL)
Water solubility ([1]; text of introduction): ~ 30 μM
K18PL centrifugation assay % Soluble [2]: 69%
B/P (fu), ratio of free drug in brain and plasma [3]: 0.92 ±0.16
B/P (total), brain-to-plasma ratio [3]: 1.61 ± 0.28
Brain level [3]: 1300 ± 110 ng/g
Plasma level [3]: 820 ± 150 ng/mL
Bound in brain homogenates ([4]; equilibrium dialysis): ~ 99%
Fu (%) brain, fraction unbound ([4]; mouse brain homogenate, previously reported data ref 7): 1.1 ± 0.6%
Fu (%) plasma, fraction unbound [5]: 1.9 ± 0.2%

Compound: Nc1scc2c(C(=O)NC3CC3)nn(-c3ccc(F)cc3)c(=O)c12 [Compound 43, 5-Amino-N-cyclopropyl-3-(4-fluorophenyl)-4-oxo-3,4-dihydrothieno[3,4-d]pyridazine-1-carboxamide]
solubility [6]: > 200 µM
Brain exposure [7]: good brain exposure
Signs of toxicity after a single oral administration [8]: only mild and transient lethargy
Adverse events [9]: no visible adverse events
Amount of water consumed [9]: normal
Blood cell counts [9]: no alterations in any blood cell counts
Tolerability ([9]; po): well-tolerated with no notable side-effects
Calculated free compound level in brain [13]: 6 nM
Total brain levels [13]: ~ 140 nM
Plasma and brain levels after 30 days versus 3 days in drinking water (mouse, in vivo, 50 mg/kg/day): comparable
concentration at 3 days [10]: 6 ± 0.4 nM

solubility [6]: 80 µM (≈ 21.7 µg/mL)
fraction unbound at 5 h, 1 μM [11]: 0.04 ± 0.01
Compound: Cc1nn(Cc2ccccc2)c(=O)c2c(N)scc12 [Compound 62, 7-Amino-2-benzyl-4-methylthieno[3,4-d]pyridazin-1(2H)-one]

solubility [6]: > 200 µM
B/P (total), brain-to-plasma ratio [12]: unity
fraction unbound at 5 h, 1 μM [11]: 0.057 ± 0.005
Compound: CC(C)NC(=O)c1nn(-c2ccc(F)cc2)c(=O)c2c(N)scc12 [Compound 42, 5-Amino-3-(4-fluorophenyl)-N-isopropyl-4-oxo-3,4-dihydrothieno[3,4-d]pyridazine-1-carboxamide]

solubility [6]: > 200 µM
B/P (total), brain-to-plasma ratio [12]: unity
fraction unbound at 5 h, 1 μM [11]: 0.022 ± 0.002
Compound: Nc1scc2c(C(=O)NCC(F)(F)F)nn(-c3ccc(F)cc3)c(=O)c12 [Compound 44, 5-Amino-3-(4-fluorophenyl)-4-oxo-N-(2,2,2-trifluoroethyl)-3,4-dihydrothieno[3,4-d]pyridazine-1-carboxamide]
